Test results as given in ChEMBL document CHEMBL1137403, “Discovery of 2-[4-{{2-(2S,5R)-2-cyano-5-ethynyl-1-pyrrolidinyl]-2-oxoethyl]amino]- 4-methyl-1-piperidinyl]-4-pyridinecarboxylic acid (ABT-279): a very potent, selective, effective, and well-tolerated inhibitor of dipeptidyl peptidase-IV, useful for the treatment of diabetes” (J Med Chem, 2006).
Active and inactive are the calls of the source. No cut-off for these calls is given here.

Key:
[1] = Volume of distribution in terminal phase in Beagle dog at 2.5 mg/kg, iv; type: ADME, organism-based, Canis lupus familiaris; parameters: dose 2.5 mg/kg, route intravenous; details: in vivo, read-out: Vbeta
[2] = AUC (0-24h) in rat; type: ADME, organism-based; parameters: time < 24 hr; details: plasma
[3] = AUC (0-24h) in dog; type: ADME, organism-based, Canis lupus familiaris; parameters: time < 24 hr; details: plasma
Rattus norvegicus [4] = assay: Hemodynamic activity in rat upto 28 ug/ml, iv; type: functional, organism-based
Procedure, shortened: (§1)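 Hemodynamic and electrocardiographic profile recorded in anesthetized rats or dogs given the drug intravenously, at plasma concentrations up to 28 µg/mL.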

[5] = Drug level in Zucker rat plasma after 4 hrs at 1 mg/kg; type: ADME, organism-based; parameters: dose 1 mg/kg; details: read-out: Drug uptake
Procedure, shortened: (§2)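 Female ZDF rats, 10 weeks old, fasted overnight, then dosed orally with vehicle or drug. Four hours after dosing (t = 0) they had free access for 4 h to a liquid mixed meal (Ensure). Plasma was sampled for drug level, active GLP-1, insulin, glucagon and glucose.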

[6] = Cmax in cynomolgus monkey at 2.5 mg/kg, po; type: ADME, organism-based, Macaca fascicularis; parameters: dose 2.5 mg/kg, route oral; details: in vivo
Rattus norvegicus [7] = assay: Electrocardiographic activity in rat upto 28 ug/ml, iv; type: functional, organism-based; procedure, shortened: as §1
Rattus norvegicus [8] = species on record: Rattus norvegicus; assay: Reduction in postprandial glucose excursion in Zucker rat measured as AUC glucose (0-240 min); type: functional, organism-based; parameters: time < 4 hr; procedure, shortened: as §2
[9] = Tmax in Sprague-Dawley rat at 5 mg/kg, po; type: ADME, organism-based; parameters: dose 5 mg/kg, route oral; details: in vivo
[10] = Plasma clearance in cynomolgus monkey at 2.5 mg/kg, iv; type: ADME, organism-based, Macaca fascicularis; parameters: dose 2.5 mg/kg, route intravenous
Prolyl endopeptidase = target: T1, Prolyl endopeptidase (Homo sapiens, UniProt P48147); assay: Inhibition of POP
T1 sequence (P48147 whole entry): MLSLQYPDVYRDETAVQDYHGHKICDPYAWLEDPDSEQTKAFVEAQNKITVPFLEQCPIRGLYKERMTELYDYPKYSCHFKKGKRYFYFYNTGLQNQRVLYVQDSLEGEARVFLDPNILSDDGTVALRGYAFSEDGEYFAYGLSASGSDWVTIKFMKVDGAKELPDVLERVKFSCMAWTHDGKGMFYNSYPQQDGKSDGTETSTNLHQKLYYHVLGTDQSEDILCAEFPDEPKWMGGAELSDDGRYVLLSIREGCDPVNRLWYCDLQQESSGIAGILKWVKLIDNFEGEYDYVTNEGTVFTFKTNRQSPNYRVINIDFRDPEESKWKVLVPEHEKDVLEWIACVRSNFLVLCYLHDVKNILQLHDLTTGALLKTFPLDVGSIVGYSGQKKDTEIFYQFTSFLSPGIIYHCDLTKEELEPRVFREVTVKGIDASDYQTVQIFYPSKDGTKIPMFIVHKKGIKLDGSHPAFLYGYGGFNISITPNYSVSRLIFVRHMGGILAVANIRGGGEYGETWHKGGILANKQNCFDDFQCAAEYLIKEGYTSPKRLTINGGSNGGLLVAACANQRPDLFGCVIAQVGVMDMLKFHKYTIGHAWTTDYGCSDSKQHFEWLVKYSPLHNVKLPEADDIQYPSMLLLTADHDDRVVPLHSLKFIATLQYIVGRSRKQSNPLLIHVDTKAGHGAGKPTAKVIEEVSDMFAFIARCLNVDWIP

Prolyl endopeptidase FAP = target: T2, Prolyl endopeptidase FAP (Homo sapiens, UniProt Q12884); assay: Inhibition of FAPalpha
T2 sequence (Q12884 whole entry): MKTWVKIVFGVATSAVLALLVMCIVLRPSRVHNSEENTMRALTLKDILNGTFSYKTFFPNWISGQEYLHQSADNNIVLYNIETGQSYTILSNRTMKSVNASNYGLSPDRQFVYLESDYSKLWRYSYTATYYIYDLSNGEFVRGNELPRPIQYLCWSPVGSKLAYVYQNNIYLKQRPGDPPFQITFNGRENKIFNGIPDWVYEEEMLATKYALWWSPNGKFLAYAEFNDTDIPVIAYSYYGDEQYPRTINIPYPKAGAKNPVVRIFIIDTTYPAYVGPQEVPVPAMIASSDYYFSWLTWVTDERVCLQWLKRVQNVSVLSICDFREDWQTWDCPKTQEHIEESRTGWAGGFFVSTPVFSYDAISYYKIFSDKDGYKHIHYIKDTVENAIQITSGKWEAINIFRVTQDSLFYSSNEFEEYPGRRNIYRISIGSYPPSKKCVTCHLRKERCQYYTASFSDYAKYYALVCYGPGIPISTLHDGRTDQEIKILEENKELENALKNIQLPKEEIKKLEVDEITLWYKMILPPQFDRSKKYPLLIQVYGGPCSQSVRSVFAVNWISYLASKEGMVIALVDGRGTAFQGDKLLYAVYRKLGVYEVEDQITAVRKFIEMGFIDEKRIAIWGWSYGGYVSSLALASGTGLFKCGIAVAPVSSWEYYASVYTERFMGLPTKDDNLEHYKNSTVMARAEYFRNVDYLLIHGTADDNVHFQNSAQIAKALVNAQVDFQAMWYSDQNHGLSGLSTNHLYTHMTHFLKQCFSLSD

[11] = Half life in Beagle dog at 2.5 mg/kg, iv; type: ADME, organism-based, Canis lupus familiaris; parameters: dose 2.5 mg/kg, route intravenous; details: in vivo
[12] = AUC in Beagle dog at 2.5 mg/kg, iv; type: ADME, organism-based, Canis lupus familiaris; parameters: dose 2.5 mg/kg, route intravenous; details: plasma
Procedure, shortened: (§3)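 Single intravenous dose. Plasma drug exposure is reported as area under the curve in µg-hr/mL. It is listed in the same table as T1/2, Vss, Vβ and plasma clearance (CLp).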

[13] = AUC in Sprague-Dawley rat at 5 mg/kg, iv; type: ADME, organism-based; parameters: dose 5 mg/kg, route intravenous; details: plasma; procedure, shortened: as §3
Cytochrome P450 2C9 = Cytochrome P450 2C9 (Homo sapiens, UniProt P11712); assay: Inhibition of CYP2C9; type: ADME
Chain of Cytochrome P450 2C9 (P11712 whole entry): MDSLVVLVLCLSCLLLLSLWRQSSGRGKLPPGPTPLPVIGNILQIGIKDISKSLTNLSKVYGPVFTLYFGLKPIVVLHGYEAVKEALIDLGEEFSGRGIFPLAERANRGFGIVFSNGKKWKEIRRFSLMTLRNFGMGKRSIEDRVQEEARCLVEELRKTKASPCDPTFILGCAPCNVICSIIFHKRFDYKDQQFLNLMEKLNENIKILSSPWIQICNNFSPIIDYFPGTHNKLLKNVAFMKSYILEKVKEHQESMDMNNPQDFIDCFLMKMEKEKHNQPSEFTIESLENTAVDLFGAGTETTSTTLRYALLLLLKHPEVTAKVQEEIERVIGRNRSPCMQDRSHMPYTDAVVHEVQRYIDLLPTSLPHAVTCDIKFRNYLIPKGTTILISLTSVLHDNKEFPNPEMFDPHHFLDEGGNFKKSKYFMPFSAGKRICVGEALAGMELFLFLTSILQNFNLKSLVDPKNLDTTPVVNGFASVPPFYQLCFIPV

[14] = Oral bioavailability in Beagle dog at 2.5 mg/kg, po; type: ADME, organism-based, Canis lupus familiaris; details: in vivo
Rattus norvegicus [15] = species on record: Rattus norvegicus; assay: Reduction in glucagon level in Zucker rat after 30 mins relative to control; type: functional; parameters: scale not given: the % may be the effect or the level left; procedure, shortened: as §2
[16] = Plasma clearance in Sprague-Dawley rat at 5 mg/kg, iv; type: ADME, organism-based; parameters: dose 5 mg/kg, route intravenous
[17] = target: Dipeptidyl peptidase 4 (Rattus norvegicus) (UniProt P14740); assay: Inhibition of Zucker rat plasma DPP4 after 4 hrs at 1 mg/kg; type: functional, organism-based; parameters: dose 1 mg/kg
Chain of Dipeptidyl peptidase 4 (Rattus norvegicus) (P14740 whole entry, looked up): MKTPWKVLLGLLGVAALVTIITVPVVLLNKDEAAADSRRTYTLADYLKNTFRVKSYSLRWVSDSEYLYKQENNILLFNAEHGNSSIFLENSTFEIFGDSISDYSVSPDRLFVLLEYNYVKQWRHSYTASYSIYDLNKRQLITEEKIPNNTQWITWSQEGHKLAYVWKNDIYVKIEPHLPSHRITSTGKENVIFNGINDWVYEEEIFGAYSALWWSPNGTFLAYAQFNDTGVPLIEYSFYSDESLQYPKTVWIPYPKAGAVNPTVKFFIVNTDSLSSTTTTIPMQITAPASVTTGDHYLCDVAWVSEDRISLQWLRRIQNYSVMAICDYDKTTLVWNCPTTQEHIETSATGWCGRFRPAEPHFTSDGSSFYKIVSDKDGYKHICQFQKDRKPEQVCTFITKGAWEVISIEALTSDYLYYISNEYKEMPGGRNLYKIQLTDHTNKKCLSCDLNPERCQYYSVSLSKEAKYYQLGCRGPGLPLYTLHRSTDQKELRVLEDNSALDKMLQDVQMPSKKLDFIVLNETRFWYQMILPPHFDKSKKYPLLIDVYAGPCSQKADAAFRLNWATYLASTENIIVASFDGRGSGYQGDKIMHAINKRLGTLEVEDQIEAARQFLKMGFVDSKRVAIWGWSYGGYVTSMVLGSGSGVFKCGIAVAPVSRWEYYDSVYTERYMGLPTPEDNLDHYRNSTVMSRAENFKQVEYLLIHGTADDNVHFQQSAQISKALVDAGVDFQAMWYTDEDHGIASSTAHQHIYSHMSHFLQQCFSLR
Procedure, shortened: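 Female Zucker diabetic fatty rats, 10 weeks old, fasted overnight, then given a single oral dose of 1 mg/kg or vehicle. Plasma DPP-IV activity inhibition and plasma drug level were measured 4 h post-dose, at the point when the rats were given free access to a liquid mixed meal (Ensure).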

[18] = Plasma clearance in Beagle dog at 2.5 mg/kg, iv; type: ADME, organism-based, Canis lupus familiaris; parameters: dose 2.5 mg/kg, route intravenous
Rattus norvegicus [19] = species on record: Rattus norvegicus; assay: Increase in insulin level in Zucker rat after 10 mins relative to control; type: functional; procedure, shortened: as §2
[20] = Half life in Beagle dog at 2.5 mg/kg, po; type: ADME, organism-based, Canis lupus familiaris; parameters: dose 2.5 mg/kg, route oral; details: in vivo
[21] = Cmax in Sprague-Dawley rat at 5 mg/kg, po; type: ADME, organism-based; parameters: dose 5 mg/kg, route oral; details: in vivo
[22] = Tmax in cynomolgus monkey at 2.5 mg/kg, po; type: ADME, organism-based, Macaca fascicularis; parameters: dose 2.5 mg/kg, route oral; details: in vivo
Salmonella typhi = assay: Mutagenicity against Salmonella typhi by miniAmes test upto 2 mg/well; type: functional, organism-based; details: Salmonella enterica subsp. enterica serovar Typhi
[23] = Volume of distribution in terminal phase in cynomolgus monkey at 2.5 mg/kg, iv; type: ADME, organism-based, Macaca fascicularis; parameters: dose 2.5 mg/kg, route intravenous; details: in vivo, read-out: Vbeta
[24] = target: Voltage-gated inwardly rectifying potassium channel KCNH2 (Homo sapiens, UniProt Q12809); assay: Binding affinity to hERG
Chain of Voltage-gated inwardly rectifying potassium channel KCNH2 (Q12809 whole entry): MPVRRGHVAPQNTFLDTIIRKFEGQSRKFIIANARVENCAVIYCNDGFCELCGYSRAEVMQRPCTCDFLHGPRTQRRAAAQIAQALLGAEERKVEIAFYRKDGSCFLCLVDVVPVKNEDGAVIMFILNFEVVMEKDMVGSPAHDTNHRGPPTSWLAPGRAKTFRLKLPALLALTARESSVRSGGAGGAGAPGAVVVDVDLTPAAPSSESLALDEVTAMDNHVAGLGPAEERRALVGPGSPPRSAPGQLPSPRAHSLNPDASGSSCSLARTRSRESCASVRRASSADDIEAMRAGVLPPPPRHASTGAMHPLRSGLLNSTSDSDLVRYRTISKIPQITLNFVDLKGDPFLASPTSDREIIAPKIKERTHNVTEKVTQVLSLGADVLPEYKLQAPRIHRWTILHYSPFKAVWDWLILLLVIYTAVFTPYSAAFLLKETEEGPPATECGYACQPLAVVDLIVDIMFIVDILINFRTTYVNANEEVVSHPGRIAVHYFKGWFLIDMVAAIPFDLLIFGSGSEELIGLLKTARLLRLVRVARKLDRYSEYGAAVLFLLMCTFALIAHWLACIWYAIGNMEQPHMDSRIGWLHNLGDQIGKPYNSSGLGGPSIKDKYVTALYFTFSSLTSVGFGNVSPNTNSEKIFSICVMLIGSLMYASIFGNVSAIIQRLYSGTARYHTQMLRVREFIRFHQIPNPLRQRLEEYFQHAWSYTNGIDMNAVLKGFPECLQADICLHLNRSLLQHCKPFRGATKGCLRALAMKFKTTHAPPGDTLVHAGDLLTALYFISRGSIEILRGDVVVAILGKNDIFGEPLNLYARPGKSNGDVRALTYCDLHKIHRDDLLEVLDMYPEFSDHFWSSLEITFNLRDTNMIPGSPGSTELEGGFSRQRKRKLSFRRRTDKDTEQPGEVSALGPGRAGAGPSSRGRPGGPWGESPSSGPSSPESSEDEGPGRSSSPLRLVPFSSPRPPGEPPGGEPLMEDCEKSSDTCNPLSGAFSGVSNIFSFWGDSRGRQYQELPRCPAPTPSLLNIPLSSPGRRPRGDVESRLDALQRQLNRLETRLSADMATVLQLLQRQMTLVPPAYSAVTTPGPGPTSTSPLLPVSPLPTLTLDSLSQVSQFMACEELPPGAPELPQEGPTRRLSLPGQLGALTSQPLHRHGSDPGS

Question: Which results are given for `C#C[C@H]1CC[C@@H](C#N)N1C(=O)CNC1(C)CCN(c2cc(C(=O)O)ccn2)CC1`?
Answer: Vd [1]: 8.5 L/kg; AUC(0-t) at 24 h [2]: 39000 ng·h/mL; AUC(0-t) at 24 h [3]: 36000 ng·h/mL; Activity (Rattus norvegicus [4]): Active; concentration at 4 h [5]: 18 ng/mL; Cmax [6]: 140 ng/mL; Activity (Rattus norvegicus [7]): Active; AUC (Rattus norvegicus [8]): 12500 mg/dL·min; Tmax [9]: 4.7 h; clearance [10]: 8.5 mL/min/kg; Ki (Prolyl endopeptidase): > 30 µM; Ki (Prolyl endopeptidase FAP): > 30 µM; half-life [11]: 6.4 h; AUC [12]: 2800 ng·h/mL; AUC [13]: 7600 ng·h/mL; IC50 (Cytochrome P450 2C9): > 30 µM; bioavailability [14]: 35.2%; Activity (Rattus norvegicus [15]): 50%; clearance [16]: 11.3 mL/min/kg; inhibition [17]: 87%; clearance [18]: 15.2 mL/min/kg; Activity (Rattus norvegicus [19]): 60%; half-life [20]: 5.3 h; Cmax [21]: 370 ng/mL; Tmax [22]: 2.7 h; Activity (Salmonella typhi): inactive; Vd [23]: 1.3 L/kg; Ki [24]: > 45.1 µM
